What was measured:
Assay type in all cases: functional
[1] = tested on: Campylobacter jejuni; assay: Antibacterial activity against Campylobacter jejuni by NCCLS agar doubling dilution method
Outline: (§1)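 MICs by agar doubling dilution following the NCCLS (CLSI) Campylobacter Working Group procedure, applied to ampicillin- and amoxicillin-resistant isolates from UK chicken flocks (2000–2006). C. jejuni NCTC 11168 and C. coli NCTC 11366 served as control strains. Resistance was called at an ampicillin cutoff of 8 μg/ml. Other agents were judged against Enterobacteriaceae guidelines (BSAC, CLSI).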

[2] = tested on: Campylobacter coli; assay: Antibacterial activity against Campylobacter coli by NCCLS agar doubling dilution method; outline: as §1
[3] = tested on: Campylobacter jejuni; assay: Antibacterial activity against Campylobacter jejuni by NCCLS agar doubling dilution method in presence of clavulanic acid; outline: as §1
[4] = tested on: Campylobacter jejuni; assay: Antibacterial activity against bla gene-positive and nitrocefin reaction-negative beta-lactamase harboring Campylobacter jejuni isolate NCTC 11168 by NCCLS agar doubling dilution method in presence of clavulanic acid
Outline: (§2)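 MICs of β-lactams by agar doubling dilution following the NCCLS (CLSI) Campylobacter Working Group procedure, with C. jejuni NCTC 11168 and C. coli NCTC 11366 as controls. Isolates were from UK poultry flocks. β-Lactamase status was set by Cj0299 PCR (281-bp amplimer) and by a nitrocefin colour change of sonicated lysate within 5 min, or within 30 min on repeat.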

[5] = tested on: Campylobacter jejuni; assay: Antibacterial activity against Campylobacter jejuni isolate P270 harboring blaOXA-61::cat gene by NCCLS agar doubling dilution method in presence of clavulanic acid
[6] = tested on: Campylobacter jejuni; assay: Antibacterial activity against bla gene-negative and nitrocefin reaction-negative beta-lactamase harboring Campylobacter jejuni isolate P835 by NCCLS agar doubling dilution method in presence of clavulanic acid; outline: as §2
[7] = tested on: Campylobacter jejuni; assay: Antibacterial activity against bla gene-negative and nitrocefin reaction-negative beta-lactamase harboring Campylobacter jejuni isolate P850 by NCCLS agar doubling dilution method in presence of clavulanic acid; outline: as §2
[8] = tested on: Campylobacter jejuni; assay: Antibacterial activity against bla gene-negative and nitrocefin reaction-negative beta-lactamase harboring Campylobacter jejuni isolate P1962 by NCCLS agar doubling dilution method in presence of clavulanic acid; outline: as §2
[9] = tested on: Campylobacter jejuni; assay: Antibacterial activity against bla gene-positive and nitrocefin reaction-positive beta-lactamase harboring Campylobacter jejuni isolate P285 by NCCLS agar doubling dilution method in presence of clavulanic acid
Outline: (§3)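 MICs by agar doubling dilution per the NCCLS (now CLSI) Campylobacter Working Group method. Isolates came from UK chicken flocks (feces, ceca or farm environment), 2000–2006. C. jejuni NCTC 11168 and C. coli NCTC 11366 served as control strains. The ampicillin resistance cutoff was 8 μg/ml; BSAC/CLSI Enterobacteriaceae guidelines were used for other agents.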

[10] = tested on: Campylobacter jejuni; assay: Antibacterial activity against bla gene-positive and nitrocefin reaction-positive beta-lactamase harboring Campylobacter jejuni isolate P286 by NCCLS agar doubling dilution method in presence of clavulanic acid; outline: as §3
[11] = tested on: Campylobacter jejuni; assay: Antibacterial activity against bla gene-positive and nitrocefin reaction-positive beta-lactamase harboring Campylobacter jejuni isolate P305 by NCCLS agar doubling dilution method in presence of clavulanic acid; outline: as §3
[12] = tested on: Campylobacter jejuni; assay: Antibacterial activity against bla gene-positive and nitrocefin reaction-positive beta-lactamase harboring Campylobacter jejuni isolate P316 by NCCLS agar doubling dilution method in presence of clavulanic acid; outline: as §3
[13] = tested on: Campylobacter jejuni; assay: Antibacterial activity against bla gene-positive and nitrocefin reaction-positive beta-lactamase harboring Campylobacter jejuni isolate P338 by NCCLS agar doubling dilution method in presence of clavulanic acid; outline: as §3
[14] = tested on: Campylobacter jejuni; assay: Antibacterial activity against Campylobacter jejuni isolate P338 harboring blaOXA-61::cat gene by NCCLS agar doubling dilution method in presence of clavulanic acid
Outline: (§4)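 Agar doubling dilution MICs (NCCLS/CLSI Campylobacter Working Group method) against Cj0299-inactivated mutants. Mutants were made by transforming the C. jejuni isolate with pCI and selecting on Mueller-Hinton agar with 10 μg/ml chloramphenicol for 3–5 days. Chromosomal insertion was confirmed by PCR with Cj0299 and cat primers.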

[15] = tested on: Campylobacter jejuni; assay: Antibacterial activity against bla gene-positive and nitrocefin reaction-positive beta-lactamase harboring Campylobacter jejuni isolate P790 by NCCLS agar doubling dilution method in presence of clavulanic acid; outline: as §3
[16] = tested on: Campylobacter jejuni; assay: Antibacterial activity against bla gene-positive and nitrocefin reaction-positive beta-lactamase harboring Campylobacter jejuni isolate P1093 by NCCLS agar doubling dilution method in presence of clavulanic acid; outline: as §2
[17] = tested on: Campylobacter jejuni; assay: Antibacterial activity against Campylobacter jejuni isolate P1093 harboring blaOXA-61::cat gene by NCCLS agar doubling dilution method in presence of clavulanic acid; outline: as §4
[18] = tested on: Campylobacter jejuni; assay: Antibacterial activity against bla gene-positive and nitrocefin reaction-positive beta-lactamase harboring Campylobacter jejuni isolate P1618 by NCCLS agar doubling dilution method in presence of clavulanic acid; outline: as §2
[19] = tested on: Campylobacter jejuni; assay: Antibacterial activity against bla gene-positive and nitrocefin reaction-positive beta-lactamase harboring Campylobacter jejuni isolate P1650 by NCCLS agar doubling dilution method in presence of clavulanic acid; outline: as §3
[20] = tested on: Campylobacter jejuni; assay: Antibacterial activity against bla gene-positive and nitrocefin reaction-positive beta-lactamase harboring Campylobacter jejuni isolate P1730 by NCCLS agar doubling dilution method in presence of clavulanic acid; outline: as §3
[21] = tested on: Campylobacter jejuni; assay: Antibacterial activity against bla gene-positive and nitrocefin reaction-negative beta-lactamase harboring Campylobacter jejuni isolate P1698 by NCCLS agar doubling dilution method in presence of clavulanic acid; outline: as §2
[22] = tested on: Campylobacter jejuni; assay: Antibacterial activity against bla gene-positive and nitrocefin reaction-negative beta-lactamase harboring Campylobacter jejuni isolate P1699 by NCCLS agar doubling dilution method in presence of clavulanic acid; outline: as §2
[23] = tested on: Campylobacter jejuni; assay: Antibacterial activity against bla gene-negative and nitrocefin reaction-positive beta-lactamase harboring Campylobacter jejuni isolate P843 by NCCLS agar doubling dilution method in presence of clavulanic acid; outline: as §2
[24] = tested on: Campylobacter jejuni; assay: Antibacterial activity against bla gene-negative and nitrocefin reaction-positive beta-lactamase harboring Campylobacter jejuni isolate P854 by NCCLS agar doubling dilution method in presence of clavulanic acid; outline: as §2
[25] = tested on: Campylobacter coli; assay: Antibacterial activity against bla gene-positive and nitrocefin reaction-positive beta-lactamase harboring Campylobacter coli isolate P321 by NCCLS agar doubling dilution method in presence of clavulanic acid; outline: as §2
[26] = tested on: Campylobacter coli; assay: Antibacterial activity against bla-positive and beta-lactamase-weakly positive Campylobacter coli isolate P1627 by NCCLS agar doubling dilution method in presence of clavulanic acid; outline: as §1
[27] = tested on: Campylobacter coli; assay: Antibacterial activity against bla gene-positive and nitrocefin reaction-positive beta-lactamase harboring Campylobacter coli isolate P1826 by NCCLS agar doubling dilution method in presence of clavulanic acid; outline: as §2
[28] = tested on: Campylobacter coli; assay: Antibacterial activity against Campylobacter coli by NCCLS agar doubling dilution method in presence of clavulanic acid; outline: as §1
[29] = tested on: Campylobacter jejuni; assay: Antibacterial activity against bla gene-positive and nitrocefin reaction-negative beta-lactamase harboring Campylobacter jejuni NCTC 11168 by NCCLS agar doubling dilution method; outline: as §2
[30] = tested on: Campylobacter jejuni; assay: Antibacterial activity against Campylobacter jejuni isolate P270 harboring blaOXA-61::cat gene by NCCLS agar doubling dilution method
[31] = tested on: Campylobacter jejuni; assay: Antibacterial activity against bla gene-negative and nitrocefin reaction-negative beta-lactamase harboring Campylobacter jejuni isolate P835 by NCCLS agar doubling dilution method; outline: as §2
[32] = tested on: Campylobacter jejuni; assay: Antibacterial activity against bla gene-negative and nitrocefin reaction-negative beta-lactamase harboring Campylobacter jejuni isolate P850 by NCCLS agar doubling dilution method; outline: as §2
[33] = tested on: Campylobacter jejuni; assay: Antibacterial activity against bla gene-negative and nitrocefin reaction-negative beta-lactamase harboring Campylobacter jejuni isolate P1962 by NCCLS agar doubling dilution method; outline: as §2
[34] = tested on: Campylobacter jejuni; assay: Antibacterial activity against bla gene-positive and nitrocefin reaction-positive beta-lactamase harboring Campylobacter jejuni isolate P285 by NCCLS agar doubling dilution method; outline: as §3
[35] = tested on: Campylobacter jejuni; assay: Antibacterial activity against bla gene-positive and nitrocefin reaction-positive beta-lactamase harboring Campylobacter jejuni isolate P286 by NCCLS agar doubling dilution method; outline: as §3
[36] = tested on: Campylobacter jejuni; assay: Antibacterial activity against bla gene-positive and nitrocefin reaction-positive beta-lactamase harboring Campylobacter jejuni isolate P305 by NCCLS agar doubling dilution method; outline: as §3
[37] = tested on: Campylobacter jejuni; assay: Antibacterial activity against bla gene-positive and nitrocefin reaction-positive beta-lactamase harboring Campylobacter jejuni isolate P316 by NCCLS agar doubling dilution method; outline: as §3
[38] = tested on: Campylobacter jejuni; assay: Antibacterial activity against bla gene-positive and nitrocefin reaction-positive beta-lactamase harboring Campylobacter jejuni isolate P338 by NCCLS agar doubling dilution method; outline: as §3
[39] = tested on: Campylobacter jejuni; assay: Antibacterial activity against Campylobacter jejuni isolate P338 harboring blaOXA-61::cat gene by NCCLS agar doubling dilution method; outline: as §4
[40] = tested on: Campylobacter jejuni; assay: Antibacterial activity against bla gene-positive and nitrocefin reaction-positive beta-lactamase harboring Campylobacter jejuni isolate P790 by NCCLS agar doubling dilution method; outline: as §3
[41] = tested on: Campylobacter jejuni; assay: Antibacterial activity against bla gene-positive and nitrocefin reaction-positive beta-lactamase harboring Campylobacter jejuni isolate P1093 by NCCLS agar doubling dilution method; outline: as §2
[42] = tested on: Campylobacter jejuni; assay: Antibacterial activity against Campylobacter jejuni isolate P1093 harboring blaOXA-61::cat gene by NCCLS agar doubling dilution method; outline: as §4
[43] = tested on: Campylobacter jejuni; assay: Antibacterial activity against bla gene-positive and nitrocefin reaction-positive beta-lactamase harboring Campylobacter jejuni isolate P1618 by NCCLS agar doubling dilution method; outline: as §2
[44] = tested on: Campylobacter jejuni; assay: Antibacterial activity against bla gene-positive and nitrocefin reaction-positive beta-lactamase harboring Campylobacter jejuni isolate P1650 by NCCLS agar doubling dilution method; outline: as §2
[45] = tested on: Campylobacter jejuni; assay: Antibacterial activity against bla gene-positive and nitrocefin reaction-positive beta-lactamase harboring Campylobacter jejuni isolate P1730 by NCCLS agar doubling dilution method; outline: as §3
[46] = tested on: Campylobacter jejuni; assay: Antibacterial activity against bla gene-positive and nitrocefin reaction-negative beta-lactamase harboring Campylobacter jejuni isolate P1698 by NCCLS agar doubling dilution method; outline: as §2
[47] = tested on: Campylobacter jejuni; assay: Antibacterial activity against bla gene-positive and nitrocefin reaction-negative beta-lactamase harboring Campylobacter jejuni isolate P1699 by NCCLS agar doubling dilution method; outline: as §2
[48] = tested on: Campylobacter jejuni; assay: Antibacterial activity against bla gene-negative and nitrocefin reaction-positive beta-lactamase harboring Campylobacter jejuni isolate P843 by NCCLS agar doubling dilution method; outline: as §2
[49] = tested on: Campylobacter jejuni; assay: Antibacterial activity against bla gene-negative and nitrocefin reaction-positive beta-lactamase harboring Campylobacter jejuni isolate P854 by NCCLS agar doubling dilution method; outline: as §2
[50] = tested on: Campylobacter coli; assay: Antibacterial activity against bla gene-positive and nitrocefin reaction-positive beta-lactamase harboring Campylobacter coli isolate P321 by NCCLS agar doubling dilution method; outline: as §2
[51] = tested on: Campylobacter coli; assay: Antibacterial activity against bla-positive and beta-lactamase-weakly positive Campylobacter coli isolate P1627 by NCCLS agar doubling dilution method; outline: as §3
[52] = tested on: Campylobacter coli; assay: Antibacterial activity against bla gene-positive and nitrocefin reaction-positive beta-lactamase harboring Campylobacter coli isolate P1826 by NCCLS agar doubling dilution method; outline: as §2

O=C(O)[C@H]1/C(=C/CO)O[C@@H]2CC(=O)N21 [CLAVULANIC ACID]
0.25 µg/mL: MIC [5]
32 µg/mL: MIC90 [2] | MIC [16] | MIC90 [28]
2 µg/mL: MIC [18]
0.5 µg/mL: MIC [6] | MIC [8] | MIC [17]
8 µg/mL: MIC90 [1] | MIC90 [3] | MIC [9] | MIC [10] | MIC [11] | MIC [12] | MIC [13] | MIC [20] | MIC [25] | MIC [27]
1 µg/mL: MIC [4] | MIC [14] | MIC [21]
4 µg/mL: MIC50 [1] | MIC50 [3] | MIC [7] | MIC [19] | MIC [22] | MIC [23] | MIC [24] | MIC [26]
16 µg/mL: MIC50 [2] | MIC [15] | MIC50 [28]

CC1(C)S[C@@H]2[C@H](NC(=O)Cc3ccccc3)C(=O)N2[C@H]1C(=O)O [PENICILLIN G]
< 8 µg/mL: MIC [46] | MIC [47]
256 µg/mL: MIC90 [1] | MIC [41] | MIC [49]
4 µg/mL: MIC [31]
64 µg/mL: MIC50 [1] | MIC [32] | MIC [43] | MIC [44] | MIC [45] | MIC [48] | MIC [50]
128 µg/mL: MIC50 [2] | MIC90 [2] | MIC [34] | MIC [35] | MIC [36] | MIC [37] | MIC [38] | MIC [40] | MIC [52]
2 µg/mL: MIC [30]
8 µg/mL: MIC [29] | MIC [33] | MIC [42] | MIC [51]
16 µg/mL: MIC [39]

— ChEMBL document CHEMBL1649560, “Beta-lactamase-mediated beta-lactam resistance in Campylobacter species: prevalence of Cj0299 (bla OXA-61) and evidence for a novel beta-Lactamase in C. jejuni” (2009)
